How the values were obtained:
[1] = Antitumor activity against mouse Gardner lymphosarcoma allografted in C3H mouse assessed as tumor growth inhibition at 0.125 mg/kg, ip administered daily for 8 to 10 days; format: functional; settings: route intraperitoneal, read-out: TGI
Outline: (§1)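 Gardner lymphosarcoma in C3H mice; sulfate salts unless noted, given ip daily for 8–10 days, treatment starting 8 days after tumor implantation. Tumor growth inhibition scored as –, 0–25%; +, 26–50%; ++, 51–75%; +++, 76–100%; T, lethal to ≥5 of 10 animals per group. Average of one or more tests.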

[2] = Antitumor activity against mouse Gardner lymphosarcoma allografted in C3H mouse assessed as tumor growth inhibition at 0.10 mg/kg, ip administered daily for 8 to 10 days; format: functional; settings: route intraperitoneal, read-out: TGI; outline: as §1
[3] = Antitumor activity against mouse Gardner lymphosarcoma allografted in C3H mouse assessed as tumor growth inhibition at 0.20 mg/kg, ip administered daily for 8 to 10 days; format: functional; settings: route intraperitoneal, read-out: TGI; outline: as §1
[4] = Antitumor activity against mouse Gardner lymphosarcoma allografted in C3H mouse assessed as tumor growth inhibition at 0.40 mg/kg, ip administered daily for 8 to 10 days; format: functional; settings: route intraperitoneal, read-out: TGI; outline: as §1
[5] = Antitumor activity against mouse Gardner lymphosarcoma allografted in C3H mouse assessed as tumor growth inhibition at 0.25 mg/kg, ip administered daily for 8 to 10 days; format: functional; settings: route intraperitoneal, read-out: TGI; outline: as §1
[6] = Antitumor activity against mouse Gardner lymphosarcoma allografted in C3H mouse assessed as tumor growth inhibition at 0.5 mg/kg, ip administered daily for 8 to 10 days; format: functional; settings: route intraperitoneal, read-out: TGI; outline: as §1
[7] = test system: CHO; assay: Mitotic arrest in CHO cells assessed as increase in cell accumulation at 0.02 ug/ml; format: functional, Cricetulus griseus
Outline: (§2)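 Chinese hamster ovary cells in tissue culture, scored for mitotic arrest as increase in cells in mitotic arrest over control: +++, 40–50%; ++, 15–40%; +, 10–15%; ±, 7–10%; –, 3–7%. Cytotoxicity noted separately.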

[8] = Antitumor activity against mouse Ridgway osteogenic sarcoma allografted in AKR mouse assessed as tumor growth inhibition at 0.05 mg/kg, ip administered daily for 8 to 10 days compound treatment commenced 8 days after tumor implantation; format: functional; settings: route intraperitoneal, read-out: TGI
[9] = test system: B16; assay: Antitumor activity against mouse B16 cells allografted in C57BL/6 mouse assessed as prolongation of host survival at 0.90 mg/kg, ip administered on days 1,5 and 9; format: functional; settings: route intraperitoneal
Outline: (§3)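 B16 melanoma cells (10⁶ inoculum) implanted ip in C57BL/6 mice; groups of 10. Sulfate salts unless noted, given ip on days 1, 5 and 9. Single test. Survival prolongation is expressed as percent versus controls, with survivors counted on day 60. Toxic means deaths of ≥5 of 10 animals before the first control death.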

[10] = test system: CHO; assay: Mitotic arrest in CHO cells assessed as increase in cell accumulation at 0.2 ug/ml; format: functional, Cricetulus griseus; outline: as §2
[11] = Antitumor activity against mouse Ridgway osteogenic sarcoma allografted in AKR mouse assessed as tumor growth inhibition at 0.20 mg/kg, ip administered daily for 8 to 10 days compound treatment commenced 8 days after tumor implantation; format: functional; settings: route intraperitoneal, read-out: TGI
[12] = Toxicity in iv dosed mouse assessed as lethality; format: organism-based; settings: in vivo
[13] = Antitumor activity against mouse Ridgway osteogenic sarcoma allografted in AKR mouse assessed as tumor growth inhibition at 0.40 mg/kg, ip administered daily for 8 to 10 days compound treatment commenced 8 days after tumor implantation; format: functional; settings: route intraperitoneal, read-out: TGI
[14] = test system: B16; assay: Antitumor activity against mouse B16 cells allografted in C57BL/6 mouse assessed as prolongation of host survival at 1.20 mg/kg, ip administered on days 1,5 and 9; format: functional; settings: route intraperitoneal; outline: as §3
[15] = test system: CHO; assay: Mitotic arrest in CHO cells assessed as increase in cell accumulation at 0.002 ug/ml; format: functional, Cricetulus griseus; outline: as §2
[16] = Antitumor activity against mouse P1534 cells allografted in DBA2 mouse assessed as tumor growth inhibition at 0.10 mg/kg, ip administered daily for 8 to 10 days; format: functional; settings: route intraperitoneal, read-out: TGI
Outline: (§4)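 P1534(J) leukemia implanted sc in DBA2 mice; sulfate salts dosed ip daily for 8–10 days. Growth inhibition scored –, 0–25%; +, 26–50%; ++, 51–75%; +++, 76–100%; T, lethal to ≥5 of 10 animals per group. Average of one or more tests.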

[17] = Antitumor activity against mouse Ridgway osteogenic sarcoma allografted in AKR mouse assessed as tumor growth inhibition at 0.10 mg/kg, ip administered daily for 8 to 10 days compound treatment commenced 8 days after tumor implantation; format: functional; settings: route intraperitoneal, read-out: TGI
[18] = test system: B16; assay: Antitumor activity against mouse B16 cells allografted in C57BL/6 mouse assessed as prolongation of host survival at 0.60 mg/kg, ip administered on days 1,5 and 9; format: functional; settings: route intraperitoneal; outline: as §3
[19] = Antitumor activity against mouse Gardner lymphosarcoma allografted in C3H mouse assessed as tumor growth inhibition at 0.05 mg/kg, ip administered daily for 8 to 10 days; format: functional; settings: route intraperitoneal, read-out: TGI; outline: as §1
[20] = Antitumor activity against mouse P1534 cells allografted in DBA2 mouse assessed as tumor growth inhibition at 0.40 mg/kg, ip administered daily for 8 to 10 days; format: functional; settings: route intraperitoneal, read-out: TGI; outline: as §4
[21] = Antitumor activity against mouse P1534 cells allografted in DBA2 mouse assessed as tumor growth inhibition at 0.20 mg/kg, ip administered daily for 8 to 10 days; format: functional; settings: route intraperitoneal, read-out: TGI; outline: as §4
[22] = test system: Mus musculus; assay: Toxicity in C57BL/6 mouse allografted with mouse B16 cells assessed as animal death at 1.20 mg/kg, ip administered on days 1,5 and 9; format: organism-based; parameters: dose 1.2 mg/kg, route intraperitoneal; settings: in vivo, 1.2 mg/kg; outline: as §3
[23] = test system: Mus musculus; assay: Toxicity in C57BL/6 mouse allografted with mouse B16 cells assessed as animal death at 0.90 mg/kg, ip administered on days 1,5 and 9; format: organism-based; parameters: dose 0.9 mg/kg, route intraperitoneal; settings: in vivo, 0.9 mg/kg; outline: as §3
[24] = test system: Mus musculus; assay: Toxicity in C57BL/6 mouse allografted with mouse B16 cells assessed as animal death at 0.60 mg/kg, ip administered on days 1,5 and 9; format: organism-based; parameters: dose 0.6 mg/kg, route intraperitoneal; settings: in vivo, 0.6 mg/kg; outline: as §3

SMILES	inhibition in vivo at 0.1 mg/kg [2] [%]	inhibition in vivo at 0.2 mg/kg [3] [%]	inhibition in vivo at 0.4 mg/kg [4] [%]	inhibition in vivo at 0.05 mg/kg [8] [%]	inhibition in vivo at 0.2 mg/kg [11] [%]	inhibition in vivo at 0.4 mg/kg [13] [%]	inhibition in vivo at 0.1 mg/kg [17] [%]	also measured
CC[C@]1(O)C[C@H]2CN(CCc3c([nH]c4ccccc34)[C@@](C(=O)OC)(c3cc4c(cc3OC)N(C)[C@H]3[C@@](O)(C(=O)NCCNC(C)=O)[C@H](O)[C@]5(CC)C=CCN6CC[C@]43[C@@H]65)C2)C1	76	76	76					inhibition in vivo at 0.125 mg/kg [1]: 51%; inhibition in vivo at 0.25 mg/kg [5]: 76%; inhibition in vivo at 0.5 mg/kg [6]: 76%
CC[C@]1(O)C[C@H]2CN(CCc3c([nH]c4ccccc34)[C@@](C(=O)OC)(c3cc4c(cc3OC)N(C)[C@H]3[C@@](O)(C(=O)NCCO)[C@H](O)[C@]5(CC)C=CCN6CC[C@]43[C@@H]65)C2)C1.O=S(=O)(O)O	76	76	76	51	76	76	76	Activity [7]: 15%; survival at 0.9 mg/kg [9]: 97%; Activity [10]: 15%; LD50 [12]: 4.4 mg/kg; survival at 1.2 mg/kg [14]: 93%; Activity [15]: 3%; inhibition in vivo at 0.1 mg/kg [16]: 51%; survival at 0.6 mg/kg [18]: 51%; inhibition in vivo at 0.05 mg/kg [19]: 76%
CC[C@]1(O)C[C@H]2CN(CCc3c([nH]c4ccccc34)[C@@](C(=O)OC)(c3cc4c(cc3OC)N(C)[C@H]3[C@@](O)(C(=O)NCCCO)[C@H](O)[C@]5(CC)C=CCN6CC[C@]43[C@@H]65)C2)C1		51	76	26	76	76	76	inhibition in vivo at 0.4 mg/kg [20]: 76%; inhibition in vivo at 0.2 mg/kg [21]: 76%
CC[C@]1(O)C[C@H]2CN(CCc3c([nH]c4ccccc34)[C@@](C(=O)OC)(c3cc4c(cc3OC)N(C)[C@H]3[C@@](O)(C(=O)NCCOC)[C@H](O)[C@]5(CC)C=CCN6CC[C@]43[C@@H]65)C2)C1.O=S(=O)(O)O	0	0						Activity [22]: Toxic; Activity [23]: Toxic; Activity [24]: Toxic

Source: ChEMBL document CHEMBL3227917, “Structure-activity relationships of dimeric Catharanthus alkaloids. 2. Experimental antitumor activities of N-substituted deacetylvinblastine amide (vindesine) sulfates” (J Med Chem, 1979)
